Source: ChEMBL document CHEMBL5653631, “A Potent and Selective ULK1 Inhibitor Suppresses Autophagy and Sensitizes Cancer Cells to Nutrient Stress” (iScience, 2018)
Blank lines part the entries; values can stand above or below the compound they belong to.

Experiments:
[1] = target: Serine/threonine-protein kinase pim-1 (Homo sapiens) (UniProt P11309); assay: Inhibition of human recombinant PIM1 at 500 nM in presence of ATP by radiometric assay relative to control
[2] = target: Receptor tyrosine-protein kinase erbB-2 (Homo sapiens) (UniProt P04626); assay: Inhibition of human recombinant ErbB2 at 500 nM related to control ULK1
Sequence of Receptor tyrosine-protein kinase erbB-2 (Homo sapiens) (P04626 whole entry): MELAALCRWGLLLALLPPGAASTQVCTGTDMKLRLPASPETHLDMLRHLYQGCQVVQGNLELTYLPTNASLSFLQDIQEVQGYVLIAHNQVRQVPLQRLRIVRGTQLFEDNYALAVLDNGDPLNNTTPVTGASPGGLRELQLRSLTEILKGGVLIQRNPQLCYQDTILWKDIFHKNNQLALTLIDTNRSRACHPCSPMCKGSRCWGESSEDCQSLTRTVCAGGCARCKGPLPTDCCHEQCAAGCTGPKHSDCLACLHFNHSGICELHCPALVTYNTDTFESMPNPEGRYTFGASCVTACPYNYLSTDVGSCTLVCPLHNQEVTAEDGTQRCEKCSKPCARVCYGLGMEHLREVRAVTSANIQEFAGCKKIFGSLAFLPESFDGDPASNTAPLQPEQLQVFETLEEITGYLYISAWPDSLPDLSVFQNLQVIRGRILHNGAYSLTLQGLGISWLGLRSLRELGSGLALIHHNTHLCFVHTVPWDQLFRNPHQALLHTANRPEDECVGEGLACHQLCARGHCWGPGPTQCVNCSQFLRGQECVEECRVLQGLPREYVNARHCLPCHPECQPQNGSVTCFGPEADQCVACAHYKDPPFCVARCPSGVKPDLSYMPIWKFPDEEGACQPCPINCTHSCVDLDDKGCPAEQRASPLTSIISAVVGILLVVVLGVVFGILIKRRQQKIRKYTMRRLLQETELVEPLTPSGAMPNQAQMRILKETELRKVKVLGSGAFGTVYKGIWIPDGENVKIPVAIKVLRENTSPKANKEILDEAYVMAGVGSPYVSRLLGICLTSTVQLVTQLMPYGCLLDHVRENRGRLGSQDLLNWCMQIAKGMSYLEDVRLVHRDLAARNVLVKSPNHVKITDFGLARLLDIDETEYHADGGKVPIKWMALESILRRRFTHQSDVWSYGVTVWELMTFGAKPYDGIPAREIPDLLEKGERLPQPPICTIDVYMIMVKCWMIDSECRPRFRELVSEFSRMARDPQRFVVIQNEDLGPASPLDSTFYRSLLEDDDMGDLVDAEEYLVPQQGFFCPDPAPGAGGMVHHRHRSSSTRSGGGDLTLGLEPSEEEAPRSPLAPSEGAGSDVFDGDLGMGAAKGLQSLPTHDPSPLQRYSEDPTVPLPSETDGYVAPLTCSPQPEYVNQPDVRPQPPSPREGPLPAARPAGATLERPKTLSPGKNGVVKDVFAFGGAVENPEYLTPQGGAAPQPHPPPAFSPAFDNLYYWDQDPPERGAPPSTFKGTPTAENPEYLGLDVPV

[3] = target: T1, Serine/threonine-protein kinase DCLK2 (Homo sapiens) (UniProt Q8N568); assay: Inhibition of human recombinant DCAMKL2 at 500 nM related to control ULK1
T1 sequence (whole entry): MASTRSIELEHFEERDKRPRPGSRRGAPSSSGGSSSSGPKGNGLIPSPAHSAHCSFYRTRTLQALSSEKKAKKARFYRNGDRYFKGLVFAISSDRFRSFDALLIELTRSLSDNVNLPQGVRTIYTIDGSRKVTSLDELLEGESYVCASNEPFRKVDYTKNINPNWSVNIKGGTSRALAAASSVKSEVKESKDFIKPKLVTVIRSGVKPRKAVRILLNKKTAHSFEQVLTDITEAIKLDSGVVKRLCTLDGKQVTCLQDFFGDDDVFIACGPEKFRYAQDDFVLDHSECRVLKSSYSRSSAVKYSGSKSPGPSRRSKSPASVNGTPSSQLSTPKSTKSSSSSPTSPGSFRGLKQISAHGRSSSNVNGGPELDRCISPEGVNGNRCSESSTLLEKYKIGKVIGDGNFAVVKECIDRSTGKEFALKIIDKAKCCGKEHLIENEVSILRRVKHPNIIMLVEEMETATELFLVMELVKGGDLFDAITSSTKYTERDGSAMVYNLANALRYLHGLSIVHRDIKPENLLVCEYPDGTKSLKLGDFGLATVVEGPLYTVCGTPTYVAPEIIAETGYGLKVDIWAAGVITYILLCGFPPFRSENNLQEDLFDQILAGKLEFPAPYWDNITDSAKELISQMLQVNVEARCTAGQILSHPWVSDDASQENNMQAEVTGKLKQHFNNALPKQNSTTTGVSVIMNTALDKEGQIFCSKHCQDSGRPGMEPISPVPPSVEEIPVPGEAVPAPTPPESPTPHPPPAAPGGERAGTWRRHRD

[4] = target: T2, Activin receptor type-1 (Homo sapiens) (UniProt Q04771); assay: Inhibition of human recombinant ALK2 at 15 nM in presence of ATP by radiometric assay relative to control
T2 sequence (whole entry): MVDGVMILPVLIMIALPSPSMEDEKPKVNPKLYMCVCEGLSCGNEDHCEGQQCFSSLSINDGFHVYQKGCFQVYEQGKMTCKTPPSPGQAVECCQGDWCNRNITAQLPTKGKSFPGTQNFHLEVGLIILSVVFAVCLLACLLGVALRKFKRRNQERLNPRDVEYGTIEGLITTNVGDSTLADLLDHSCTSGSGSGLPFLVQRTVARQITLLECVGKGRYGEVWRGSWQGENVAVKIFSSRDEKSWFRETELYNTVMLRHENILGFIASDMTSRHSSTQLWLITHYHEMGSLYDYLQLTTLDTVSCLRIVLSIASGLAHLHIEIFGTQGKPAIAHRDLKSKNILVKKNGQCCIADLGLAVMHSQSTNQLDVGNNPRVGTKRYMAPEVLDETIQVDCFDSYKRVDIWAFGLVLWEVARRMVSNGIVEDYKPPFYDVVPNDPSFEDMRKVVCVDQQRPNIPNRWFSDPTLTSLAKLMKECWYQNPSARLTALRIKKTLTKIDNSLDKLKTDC
Procedure, shortened: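 Panel of 327 recombinant human kinases, each assayed in vitro by radiometric activity assay in duplicate at a single inhibitor concentration per compound, chosen with reference to its ULK1 inhibition. Activity remaining was expressed as percent of vehicle control, and percent inhibition was calculated as 100 minus percent activity remaining.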

[5] = target: Protein kinase C alpha type (Homo sapiens) (UniProt P17252); assay: Inhibition of human recombinant PKCa at 15 nM related to control ULK1
[6] = target: T3, Mitogen-activated protein kinase kinase kinase 2 (Homo sapiens) (UniProt Q9Y2U5); assay: Inhibition of human recombinant MAP3K2 at 15 nM in presence of ATP by radiometric assay relative to control
T3 sequence (whole entry): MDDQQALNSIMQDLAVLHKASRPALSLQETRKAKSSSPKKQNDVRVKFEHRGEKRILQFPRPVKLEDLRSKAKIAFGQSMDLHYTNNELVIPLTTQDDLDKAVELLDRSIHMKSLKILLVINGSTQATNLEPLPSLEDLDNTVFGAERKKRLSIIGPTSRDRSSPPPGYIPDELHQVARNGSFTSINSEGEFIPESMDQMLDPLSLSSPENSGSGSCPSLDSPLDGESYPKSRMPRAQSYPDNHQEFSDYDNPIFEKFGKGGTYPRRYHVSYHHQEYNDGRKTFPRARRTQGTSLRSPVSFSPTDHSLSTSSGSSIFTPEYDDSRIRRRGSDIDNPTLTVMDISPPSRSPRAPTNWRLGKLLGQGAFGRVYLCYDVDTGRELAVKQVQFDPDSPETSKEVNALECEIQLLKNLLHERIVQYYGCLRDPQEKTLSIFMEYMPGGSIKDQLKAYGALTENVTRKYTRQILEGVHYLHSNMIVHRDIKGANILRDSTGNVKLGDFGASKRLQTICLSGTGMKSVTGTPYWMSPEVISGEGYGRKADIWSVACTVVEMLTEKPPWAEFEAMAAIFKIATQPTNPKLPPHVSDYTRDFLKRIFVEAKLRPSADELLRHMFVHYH

[7] = target: T4, NUAK family SNF1-like kinase 2 (Homo sapiens) (UniProt Q9H093); assay: Inhibition of human recombinant NuaK2 at 40 nM related to control ULK1
T4 sequence (whole entry): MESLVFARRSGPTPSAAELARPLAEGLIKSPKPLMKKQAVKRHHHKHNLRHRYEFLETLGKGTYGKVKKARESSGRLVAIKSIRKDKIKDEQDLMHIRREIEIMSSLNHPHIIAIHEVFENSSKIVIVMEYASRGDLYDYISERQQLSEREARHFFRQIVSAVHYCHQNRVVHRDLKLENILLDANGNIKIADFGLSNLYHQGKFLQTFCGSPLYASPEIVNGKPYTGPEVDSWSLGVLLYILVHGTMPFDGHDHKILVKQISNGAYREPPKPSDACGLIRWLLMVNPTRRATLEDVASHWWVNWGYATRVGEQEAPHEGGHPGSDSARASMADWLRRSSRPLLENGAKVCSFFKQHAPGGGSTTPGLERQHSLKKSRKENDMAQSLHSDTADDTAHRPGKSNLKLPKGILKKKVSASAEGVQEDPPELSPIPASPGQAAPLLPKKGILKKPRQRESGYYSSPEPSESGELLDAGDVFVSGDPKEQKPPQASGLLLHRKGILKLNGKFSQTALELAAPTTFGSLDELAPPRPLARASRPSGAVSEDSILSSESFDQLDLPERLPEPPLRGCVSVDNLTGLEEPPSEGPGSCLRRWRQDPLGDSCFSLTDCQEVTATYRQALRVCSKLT

[8] = target: SRSF protein kinase 3 (Homo sapiens) (UniProt Q9UPE1); assay: Inhibition of human recombinant MSSK1 at 40 nM related to control ULK1
Sequence of SRSF protein kinase 3 (Homo sapiens) (Q9UPE1 whole entry): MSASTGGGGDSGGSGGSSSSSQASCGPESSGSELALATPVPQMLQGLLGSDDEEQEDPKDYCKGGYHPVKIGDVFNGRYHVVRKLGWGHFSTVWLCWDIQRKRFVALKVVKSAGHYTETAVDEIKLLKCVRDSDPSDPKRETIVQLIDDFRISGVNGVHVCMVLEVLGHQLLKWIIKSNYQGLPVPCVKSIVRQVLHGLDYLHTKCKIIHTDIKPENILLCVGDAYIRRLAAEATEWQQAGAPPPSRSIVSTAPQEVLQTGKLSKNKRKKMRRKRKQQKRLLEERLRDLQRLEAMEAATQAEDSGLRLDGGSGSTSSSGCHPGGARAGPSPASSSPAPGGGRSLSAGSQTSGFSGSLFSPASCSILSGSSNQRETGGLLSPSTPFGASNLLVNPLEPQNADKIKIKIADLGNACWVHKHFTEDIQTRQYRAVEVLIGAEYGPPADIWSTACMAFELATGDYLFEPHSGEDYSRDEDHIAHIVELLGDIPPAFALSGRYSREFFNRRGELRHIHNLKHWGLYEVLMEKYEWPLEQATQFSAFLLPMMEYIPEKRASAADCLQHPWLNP

Sequence of Serine/threonine-protein kinase pim-1 (Homo sapiens) (P11309 whole entry, looked up): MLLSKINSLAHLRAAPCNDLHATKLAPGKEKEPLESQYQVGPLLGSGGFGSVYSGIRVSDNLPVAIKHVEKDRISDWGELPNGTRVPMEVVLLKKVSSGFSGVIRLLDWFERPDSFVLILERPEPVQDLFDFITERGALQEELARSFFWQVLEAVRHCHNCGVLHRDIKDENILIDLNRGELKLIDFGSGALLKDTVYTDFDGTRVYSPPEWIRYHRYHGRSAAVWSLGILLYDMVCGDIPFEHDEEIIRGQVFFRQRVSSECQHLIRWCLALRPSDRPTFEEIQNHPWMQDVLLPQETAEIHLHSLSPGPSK

inhibition [1]: 2%
fold change (FC) [2]: 0
fold change (FC) [3]: 0
SMILES: CNC(=O)c1ccccc1Oc1nc(Nc2cc(OC)c(OC)c(OC)c2)ncc1Br

inhibition [4]: 26%
fold change (FC) [5]: 0.08
inhibition [6]: 3%
SMILES: CC(C)[C@H](NC(=O)c1cc(-c2cnn3cc(-c4ccc(OCCN5CCCCC5)cc4)cnc23)cs1)C(F)(F)F

fold change (FC) [7]: 0.04
fold change (FC) [8]: 0.18
SMILES: O=C(N[C@@H](C1CC1)C(F)(F)F)c1cc(-c2cnn3cc(-c4ccc(F)cc4)cnc23)cs1
